From ChEMBL document CHEMBL2086261, “A focused sulfated glycoconjugate Ugi library for probing heparan sulfate-binding angiogenic growth factors” (Bioorg Med Chem Lett, 2012)

How the values were obtained:
[1] = target: Fibroblast growth factor 1 (Homo sapiens, UniProt P05230); assay: Binding affinity to FGF1 by surface plasmon resonance-based solution affinity assay
Summary of the method: (§1)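 Dissociation constants (Kd) for ligand binding to FGF-1, FGF-2 and VEGF were determined by an SPR solution affinity assay. Some entries come from a single measurement only.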

[2] = target: Fibroblast growth factor 2 (Homo sapiens, UniProt P09038); assay: Binding affinity to FGF2 by surface plasmon resonance-based solution affinity assay; summary of the method: as §1
Chain of Fibroblast growth factor 2 (P09038 143-288 limits assumed): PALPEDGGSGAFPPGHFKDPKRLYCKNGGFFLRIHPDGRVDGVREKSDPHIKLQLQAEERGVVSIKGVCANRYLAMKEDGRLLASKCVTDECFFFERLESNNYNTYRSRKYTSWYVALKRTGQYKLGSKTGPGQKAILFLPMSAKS

[3] = target: T1, Vascular endothelial growth factor A, long form (Homo sapiens, UniProt P15692); assay: Binding affinity to VEGF by surface plasmon resonance-based solution affinity assay; summary of the method: as §1
T1 sequence (P15692 whole entry): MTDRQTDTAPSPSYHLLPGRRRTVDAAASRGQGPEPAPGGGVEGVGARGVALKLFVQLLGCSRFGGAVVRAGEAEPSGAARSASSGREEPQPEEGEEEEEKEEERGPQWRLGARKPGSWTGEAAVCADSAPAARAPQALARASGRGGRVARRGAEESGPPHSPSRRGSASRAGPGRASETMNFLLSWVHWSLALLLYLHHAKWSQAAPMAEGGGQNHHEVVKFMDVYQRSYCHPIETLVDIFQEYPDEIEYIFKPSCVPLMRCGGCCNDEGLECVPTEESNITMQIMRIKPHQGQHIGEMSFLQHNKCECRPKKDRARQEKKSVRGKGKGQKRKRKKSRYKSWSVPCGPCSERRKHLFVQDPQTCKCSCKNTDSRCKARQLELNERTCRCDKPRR

Chain of Fibroblast growth factor 1 (P05230 whole entry): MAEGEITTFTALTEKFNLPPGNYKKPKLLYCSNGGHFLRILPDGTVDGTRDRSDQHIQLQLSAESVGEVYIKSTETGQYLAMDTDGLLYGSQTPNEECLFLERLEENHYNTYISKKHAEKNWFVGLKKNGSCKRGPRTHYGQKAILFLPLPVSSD

| Compound | Kd [1] | Kd [2] | Kd [3] |
| --- | --- | --- | --- |
| CCCCC1CCC(N(CC(=O)NC[C@H]2O[C@H](OC)[C@@H](OS(=O)(=O)O)[C@@H](OS(=O)(=O)O)[C@@H]2OS(=O)(=O)O)C(C)=O)CC1 (stereo not given in full) | 243 µM | 540 µM | 1000 µM |
| CCN(CC(=O)NC[C@H]1O[C@H](OC)[C@@H](OS(=O)(=O)O)[C@@H](OS(=O)(=O)O)[C@@H]1OS(=O)(=O)O)C(=O)CCc1ccccc1 | – | – | 596 µM |
| CO[C@H]1O[C@H](CNC(=O)CN(C(C)=O)C2CCCCC2)[C@@H](OS(=O)(=O)O)[C@H](OS(=O)(=O)O)[C@@H]1OS(=O)(=O)O | 310 µM | 413 µM | 1700 µM |
| CO[C@H]1O[C@H](CNC(=O)CN(CCOS(=O)(=O)O)C(C)=O)[C@@H](OS(=O)(=O)O)[C@H](OS(=O)(=O)O)[C@@H]1OS(=O)(=O)O | 95 µM | 240 µM | 280 µM |
| CCN(CC(=O)NC[C@H]1O[C@H](OC)[C@@H](OS(=O)(=O)O)[C@@H](OS(=O)(=O)O)[C@@H]1OS(=O)(=O)O)C(=O)CCCc1ccccc1 | 500 µM | 400 µM | 81 µM |
| CCN(CC(=O)NC[C@H]1O[C@H](OC)[C@@H](OS(=O)(=O)O)[C@@H](OS(=O)(=O)O)[C@@H]1OS(=O)(=O)O)C(=O)COS(=O)(=O)O | 174 µM | – | 512 µM |
| CO[C@H]1O[C@H](CNC(=O)CN(C(C)=O)C2CCCCCCCCCCC2)[C@@H](OS(=O)(=O)O)[C@H](OS(=O)(=O)O)[C@@H]1OS(=O)(=O)O | 265 µM | 480 µM | 1200 µM |
| CCN(CC(=O)NCCO[C@H]1O[C@H](COS(=O)(=O)O)[C@@H](OS(=O)(=O)O)[C@H](OS(=O)(=O)O)[C@@H]1OS(=O)(=O)O)C(=O)CCC(=O)O | 43 µM | 122 µM | 40 µM |
| CO[C@H]1O[C@H](CNC(=O)CN(CCc2ccccc2)C(C)=O)[C@@H](OS(=O)(=O)O)[C@H](OS(=O)(=O)O)[C@@H]1OS(=O)(=O)O | 224 µM | 680 µM | 109 µM |
| CCN(CC(=O)NCCO[C@H]1O[C@H](COS(=O)(=O)O)[C@@H](OS(=O)(=O)O)[C@H](OS(=O)(=O)O)[C@@H]1OS(=O)(=O)O)C(=O)CCCCC(=O)O | 44 µM | 188 µM | 81 µM |
| CO[C@H]1O[C@H](COS(=O)(=O)O)[C@@H](OS(=O)(=O)O)[C@H](OS(=O)(=O)O)[C@@H]1OS(=O)(=O)O | – | – | 198 µM |
| CO[C@H]1O[C@H](CN=[N+]=[N-])[C@@H](OS(=O)(=O)O)[C@H](OS(=O)(=O)O)[C@@H]1OS(=O)(=O)O | 343 µM | 210 µM | 630 µM |
| CO[C@H]1O[C@H](CNC(=O)CNC(=O)Cc2cccc(Cl)c2)[C@@H](OS(=O)(=O)O)[C@H](OS(=O)(=O)O)[C@@H]1OS(=O)(=O)O | 37 µM | 430 µM | 45.3 µM |
| CO[C@H]1O[C@H](CNC(=O)CN(Cc2ccccc2)C(C)=O)[C@@H](OS(=O)(=O)O)[C@H](OS(=O)(=O)O)[C@@H]1OS(=O)(=O)O | 140 µM | 192 µM | 77 µM |
| CC(=O)N(CC(=O)NCCO[C@H]1O[C@H](COS(=O)(=O)O)[C@@H](OS(=O)(=O)O)[C@H](OS(=O)(=O)O)[C@@H]1OS(=O)(=O)O)Cc1ccccc1 | 25 µM | 287 µM | 76.6 µM |
| CO[C@H]1O[C@H](CNC(=O)CN(C(C)=O)c2ccccc2)[C@@H](OS(=O)(=O)O)[C@H](OS(=O)(=O)O)[C@@H]1OS(=O)(=O)O | 196 µM | 480 µM | 76 µM |
| CO[C@H]1O[C@H](CNC(=O)CN(C(C)=O)C2CCCCCC2)[C@@H](OS(=O)(=O)O)[C@H](OS(=O)(=O)O)[C@@H]1OS(=O)(=O)O | 370 µM | 410 µM | 3000 µM |
| CCN(CC(=O)NC[C@H]1O[C@H](OC)[C@@H](OS(=O)(=O)O)[C@@H](OS(=O)(=O)O)[C@@H]1OS(=O)(=O)O)C(=O)c1ccccc1 | 366 µM | 480 µM | 1100 µM |
| CCN(CC(=O)NC[C@H]1O[C@H](OC)[C@@H](OS(=O)(=O)O)[C@@H](OS(=O)(=O)O)[C@@H]1OS(=O)(=O)O)C(=O)CCCCC(=O)O | 160 µM | 480 µM | 104 µM |
| CCN(CC(=O)NC[C@H]1O[C@H](OC)[C@@H](OS(=O)(=O)O)[C@@H](OS(=O)(=O)O)[C@@H]1OS(=O)(=O)O)C(=O)CCCCCCCCCOS(=O)(=O)O | 111 µM | 240 µM | 545 µM |
| CC(=O)N(CCc1ccccc1)CC(=O)NCCO[C@H]1O[C@H](COS(=O)(=O)O)[C@@H](OS(=O)(=O)O)[C@H](OS(=O)(=O)O)[C@@H]1OS(=O)(=O)O | 11.8 µM | 113 µM | 29 µM |
| CC(=O)N(CC(=O)NCCO[C@H]1O[C@H](COS(=O)(=O)O)[C@@H](OS(=O)(=O)O)[C@H](OS(=O)(=O)O)[C@@H]1OS(=O)(=O)O)c1ccccc1 | 97 µM | 240 µM | 402 µM |
| O=C(CNC(=O)Cc1cccc(Cl)c1)NCCO[C@H]1O[C@H](COS(=O)(=O)O)[C@@H](OS(=O)(=O)O)[C@H](OS(=O)(=O)O)[C@@H]1OS(=O)(=O)O | 170 µM | 837 µM | 91 µM |
| CCN(CC(=O)NCCO[C@H]1O[C@H](COS(=O)(=O)O)[C@@H](OS(=O)(=O)O)[C@H](OS(=O)(=O)O)[C@@H]1OS(=O)(=O)O)C(=O)CCCCCCCCCOS(=O)(=O)O | 20 µM | 157 µM | 50 µM |
| CCN(CC(=O)NC[C@H]1O[C@H](OC)[C@@H](OS(=O)(=O)O)[C@@H](OS(=O)(=O)O)[C@@H]1OS(=O)(=O)O)C(=O)CCC(=O)O | 338 µM | 291 µM | 207 µM |
